# Screens: PubChem BioAssay, several laboratories
# The list is not random: actives were taken first. Their share in the collection is about 3.7%.
# DTT redox prof = compounds producing H2O2 with reducing agent – biochemical, NIH compound library profiling, artefact control for MLSCN library redox annotation, primary screen | DTT-dependent redox cycling H2O2, phenol red/HRP absorbance; 100% = 100 µM peroxide control, 0% = buffer | activation, % at 10 µM | 200,000 tested, 0.03% active | AID 878;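 active = activation of at least 50% relative to the plate's high and low controls in the primary single-dose screen; inactive = activation below 50%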;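 note: compound incubated with DTT at 0.8 mM final as the reducing agent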
# MT stabilize HCS = stabilizes microtubules in HeLa cells; 200,000 tested, 0.83% active; % tubulin-high responders, % at 10 µM; HeLa tubulin immunostaining HCS, 24 h; share of cells brighter than vehicle mean+2SD;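 active = plate Z-score above 3 for both tubulin-high and condensed-nucleus cell shares, with cell loss under 80%, at 10 µM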;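 note: anti alpha tubulin signal scored within the nucleus-defined area of each cell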
# Cl transport mod = modulates chloride dependent transport by human KCC2; 190,000 tested, 2.2% active; Q9H2X9; KCC2 cells, thallium flux FluoZin-2 fluorescence; AID 1456; B-score of Tl+ flux slope (higher = more flux/activation; lower = inhibition) at 10 µM;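 active = thallium flux slope and its plate-corrected score both differing from the plate sample mean at a set confidence after two filtering rounds, in either direction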;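 note: slope of fluorescence scaled to starting intensity during 10 to 20 s after thallium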
# Target sequence (Q9H2X9 whole entry, looked up): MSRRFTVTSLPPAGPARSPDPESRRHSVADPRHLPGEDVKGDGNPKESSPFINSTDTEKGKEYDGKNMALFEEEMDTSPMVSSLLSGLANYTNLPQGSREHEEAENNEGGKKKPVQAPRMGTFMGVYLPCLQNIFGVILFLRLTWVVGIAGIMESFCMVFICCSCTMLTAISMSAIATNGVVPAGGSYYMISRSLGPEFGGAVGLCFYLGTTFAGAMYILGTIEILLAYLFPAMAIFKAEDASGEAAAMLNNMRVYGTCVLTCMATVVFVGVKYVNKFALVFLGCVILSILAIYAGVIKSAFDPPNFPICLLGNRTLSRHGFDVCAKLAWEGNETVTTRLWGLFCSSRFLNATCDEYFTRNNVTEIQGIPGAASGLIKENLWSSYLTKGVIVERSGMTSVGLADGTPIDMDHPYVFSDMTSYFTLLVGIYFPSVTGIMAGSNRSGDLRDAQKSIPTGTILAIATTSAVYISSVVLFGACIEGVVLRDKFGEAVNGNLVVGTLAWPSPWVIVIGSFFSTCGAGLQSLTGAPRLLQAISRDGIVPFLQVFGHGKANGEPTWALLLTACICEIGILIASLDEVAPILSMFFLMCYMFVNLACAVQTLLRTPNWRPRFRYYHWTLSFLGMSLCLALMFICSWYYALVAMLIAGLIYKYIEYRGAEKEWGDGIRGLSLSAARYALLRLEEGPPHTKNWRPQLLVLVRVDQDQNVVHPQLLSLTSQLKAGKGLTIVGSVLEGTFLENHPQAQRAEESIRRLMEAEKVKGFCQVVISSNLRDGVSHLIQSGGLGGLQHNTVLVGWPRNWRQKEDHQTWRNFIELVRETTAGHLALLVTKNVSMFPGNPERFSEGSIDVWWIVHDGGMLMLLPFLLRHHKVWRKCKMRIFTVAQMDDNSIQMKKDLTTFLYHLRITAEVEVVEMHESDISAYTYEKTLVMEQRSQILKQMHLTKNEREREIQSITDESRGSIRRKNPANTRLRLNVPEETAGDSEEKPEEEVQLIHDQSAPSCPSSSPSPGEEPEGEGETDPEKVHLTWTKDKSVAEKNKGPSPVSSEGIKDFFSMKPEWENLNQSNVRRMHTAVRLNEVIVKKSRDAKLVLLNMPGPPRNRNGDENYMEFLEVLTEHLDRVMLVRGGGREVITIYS
# bCat nuc transl = alters nuclear translocation of beta-catenin in HeLa cells; immunofluorescence imaging; nuclear translocation activity, % at 5 µM; 190,000 tested, 0.3% active; AID 1665;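 active = nuclear translocation activity above 50% at 5 µM, with a well cell count of 50 or more; inconclusive = wells under 50 cells across six images, flagged as toxic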;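 note: per-cell ratio of nuclear to cytoplasmic median beta-catenin stain intensity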
#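 Test system: human HeLa cells, native beta-catenin. Compound dosing: 5 µM primary single dose, 0.1% DMSO, 0.02–20 µM confirmation series. Incubation: compound exposure 24 h at 37°C. Detection: beta-catenin immunostaining with DAPI counterstain, 20x imaging, 6 fields/well. Read-out basis: Nuclear/cytoplasmic beta-catenin signal ratio, % activation.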
# ROMK primary = human ROMK K+ channel modulation, primary screen | P48048 | Tet-inducible ROMK, thallium flux fluorescence; actives lie on both sides | B-score at 10 µM | 130,000 tested, 2% active;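 active = signal ratio slope over the read window, or its plate-corrected B-score, at least 3 SD from the plate mean, either direction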;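 note: B-score of the F/F0 ratio slope over 7 to 12 s after thallium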
# ROMK hit retest = human ROMK channel modulation, retest confirmation; AID 1917; normalized thallium flux (F/F0 slope) at 10 µM; shares compounds with ROMK primary; 3,000 tested, 54% active; ROMK thallium flux, fluorescence ratio; active compounds read low;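 active = Flux at 10 µM at least 3 SD below or above vehicle control mean in one or both replicates; inconclusive = no clear call, values can overlap the other calls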
# A number is an active result; – = inactive; ? = inconclusive; · = not tested or not shown.
SMILES,DTT redox prof,MT stabilize HCS,Cl transport mod,bCat nuc transl,ROMK primary,ROMK hit retest
O=C(/C=C/c1ccc(Br)cc1)N1CCN(c2cccc(C(F)(F)F)c2)CC1,–,–,–,–,·,–
CCOc1cc2c(cc1OCC)C(c1ccc(OC)c(OC)c1)N(c1ccc(C(=O)O)cc1)C(=O)C2 (stereo not drawn),–,–,–,–,–,·
Cc1cccc(N/N=C(\C(N)=O)C2=NC(C)(C)Cc3ccccc32)c1,–,–,–,–,-3,0.059
O=C(Nc1ccc(Cl)cc1)Nc1cccc2nsnc12,·,·,–,–,·,·
CCc1ccc(S(=O)(=O)NCCc2csc(-c3ccccc3)n2)s1,–,–,–,–,-3.4,–
COc1ccc(C(=O)COc2ccc(C)cc2NC(C)=O)cc1,·,·,–,–,·,·
Fc1ccc(CNn2cnnc2SCc2ccc(F)cc2)cc1,–,–,–,–,–,·
c1cncc(CNc2ncnc3sc4c(c23)CCC4)c1,–,–,–,–,–,·
Cc1cccc(OCC(=O)NCC(=O)N/N=C/c2cc(Br)ccc2OCc2ccccc2)c1,–,–,–,·,–,·
COc1ccccc1/C=C/C(=O)NCc1ccccn1,–,–,–,–,–,·
COC(=O)CSc1nnc(CNc2ccc(Cl)cc2)n1-c1ccccc1,–,–,–,–,·,·
Cc1cccc(C)c1OCC(O)CNS(=O)(=O)c1ccccc1C(=O)N1CCCCC1 (stereo not drawn),–,–,·,–,–,–
COc1ccc2c(Cl)c(C(=O)N/N=C3\CCCC(=O)C3)sc2c1,–,–,–,–,-3.1,–
CCOCCOC(=O)c1[nH]c2c(c1C)C(=O)CC(c1cccs1)C2 (stereo not drawn),–,–,–,63.4,5.69,–
S=C1CCC(c2ccc(Br)cc2)=NN1c1ccccc1,·,·,–,–,·,·
CC(C(Sc1ccccc1N)c1ccccc1)[N+](=O)[O-] (stereo not drawn),·,·,–,–,-5.07,0.0418
N#Cc1c(Nc2ccc(Cl)cc2)s[nH]c1=O,·,·,–,–,-12,0.0651
CCOc1ccccc1N(CC(=O)Nc1ccc(S(=O)(=O)N2CCOCC2)cc1)S(=O)(=O)c1ccccc1,–,–,–,–,·,·
CCOc1ccccc1N(CC(=O)N1CCOCC1)S(=O)(=O)c1ccc(SC)cc1,–,–,–,·,-7.38,0.0335
Cc1ccc(CSc2nnc(-c3cccnc3)n2N)cc1,–,–,–,–,·,·
COC(=O)c1c(C)nc(C)c2c(=O)oc3ccccc3c12,–,–,–,–,·,?
CN(Cc1ccccc1)c1ccc2nnc(-c3ccccc3)n2n1,–,–,–,–,-3.7,0.065
c1ccc(CN2CCC(Nc3ncnc4sccc34)CC2)cc1,–,–,–,–,–,·
CCOCCCNC(=O)/C(C#N)=C/c1ccc(Cl)c([N+](=O)[O-])c1,–,–,–,–,-4.18,0.0333
CCOc1ccc(C(=O)n2cnnc2N)cc1,·,·,–,–,·,·
SMILES,DTT redox prof,MT stabilize HCS,Cl transport mod,bCat nuc transl,ROMK primary,ROMK hit retest
CCCCCCCCCCOC(=O)C[N+](C)(C)C/C=C(/C)Cl,–,–,–,·,·,0.057
CC(=O)Nc1ccc(OCC(O)CN2C(C)(C)CC(O)CC2(C)C)cc1 (stereo not drawn),–,–,–,–,–,·
O=C(O)c1ccc2c(=O)n(-c3ccccc3F)c(=S)[nH]c2c1,–,–,–,–,–,·
CCOc1cc(C)c(Cl)cc1S(=O)(=O)n1cnc2ccccc21,–,–,–,·,–,·
CCC(C)(C)NC(=O)C(c1cccn1C)N(C(=O)Cn1nnc2ccccc21)c1ccc(OC)cc1OC (stereo not drawn),–,–,–,–,-3.5,0.051
S=C(NCCc1ccccc1)N1CCN(C2CCCCC2)CC1,–,–,–,–,-2.7,0.063
COc1cccc(NC(=O)c2cccc(C)c2[N+](=O)[O-])c1,–,–,–,–,4.29,–
CCN1CCS/C1=C/C=C/C1=[N+](CC)CCS1,–,–,–,–,–,·
Cc1noc(C)c1COC(=O)c1ccc2c(c1)S(=O)(=O)c1ccccc1C2=O,–,–,–,–,·,–
COc1ccc(CN(C)Cc2nc(Cc3cccc(F)c3)no2)c2cccnc12,–,–,–,–,-1.6,?
CC(=O)c1cc2ccc(O)cc2oc1=O,·,·,–,–,-6.4,0.0504
COc1ccc(-c2nnc3n2N=C(C)CS3)cc1,–,–,–,–,·,·
O=C(NCc1nc(-c2ccc(C(F)(F)F)cc2)no1)Nc1ccc(OC(F)(F)F)cc1,·,·,–,–,–,·
Cn1c(NC(=O)c2ccc(F)cc2)c(-c2ccccn2)c(=O)c2ccccc21,·,·,–,–,·,·
O=C(NCCC1=CCCCC1)C(=O)NCc1ccccc1,–,–,–,–,1.2,–
Cc1ccccc1S(=O)c1ccccc1C(=O)O (stereo not drawn),·,·,–,–,·,·
COCCNc1ccc([N+](=O)[O-])cc1C(=O)Nc1cccc(C)n1,–,–,–,–,-5.06,0.0286
O=C(O)c1ccc(N=NNc2cccc([N+](=O)[O-])c2)cc1,–,–,–,–,–,·
Cc1sc2ncnc(N3CCCC(C)C3)c2c1C (stereo not drawn),–,–,–,–,–,·
CC1=C(C(=O)OCC2CCCO2)C(c2ccc(F)cc2)NC(=O)N1 (stereo not drawn),–,–,–,–,–,·
CC(C)C(C)(C#N)NC(=O)CSc1nc(C2CCCCC2)n(-c2ccccc2)n1 (stereo not drawn),–,–,–,–,–,·
O=[N+]([O-])c1c(Nc2ccccn2)cc(Cl)c2nonc12,·,·,–,–,-8.6,0.043
Cc1cc(/C=N/NC(=O)C(=O)NCc2ccccn2)c(C)n1-c1ccccc1,–,–,–,–,2.71,–
CCC(O)(CC)C(=O)N/N=C/c1cc(Br)cc(Br)c1O,·,·,–,–,·,·
Cc1noc(C)c1CSCC(=O)N1CCN(c2ccc([N+](=O)[O-])cc2)CC1,–,–,–,·,-4.3,0.042
